Test results as given in ChEMBL document CHEMBL3751738, “Structure-based design and biological evaluation of novel 2-(indol-2-yl) thiazole derivatives as xanthine oxidase inhibitors” (Bioorg Med Chem Lett, 2016).

Target: not listed separately
Assay: Inhibition of butter milk xanthine oxidase (unknown origin) assessed as initial velocity of uric acid formation pre-incubated for 3 mins by spectrophotometry analysis
Conditions: not given
Method in brief: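 Buttermilk xanthine oxidase diluted to 0.05 U/mL in 50 mM phosphate buffer. Compounds at several concentrations were added in phosphate buffer containing 10% DMSO and pre-incubated 3 min at room temperature. The reaction was started with xanthine solution (200 µM as added). Uric acid formation was read at 293 nm, with the linear rate over 5 min taken as initial velocity. % inhibition was calculated against the no-inhibitor rate, and IC50 derived.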

`Cc1nc(-c2cc3cc(OC(C)C)cc(C#N)c3[nH]2)sc1C(=O)O` and `Cc1nc(-c2cc3cc(OC(C)C)cc([N+](=O)[O-])c3[nH]2)sc1C(=O)O` are within 1.5-fold of each other in IC50: 6.1 nM for the first, 5.1 nM for the second.

Going from `Cc1nc(-c2cc3cc(Oc4ccccc4)cc(C#N)c3[nH]2)sc1C(=O)O` to `Cc1nc(-c2cc3cc(Oc4ccccc4)cc(Cl)c3[nH]2)sc1C(=O)O`, the IC50 rises from 8.9 nM to 14.3 nM (1.6-fold).

Compared with `Cc1nc(-c2cc3cc(NC4CCCC4)cc(C#N)c3[nH]2)sc1C(=O)O`, `Cc1nc(-c2cc3cc(OC4CCCC4)cc(C#N)c3[nH]2)sc1C(=O)O` is 1.6-fold lower in IC50: 9.4 nM for the first, 5.7 nM for the second.

Going from `Cc1nc(-c2cc3cc(CNS(C)(=O)=O)cc([N+](=O)[O-])c3[nH]2)sc1C(=O)O` to `COc1cc([N+](=O)[O-])c2[nH]c(-c3nc(C)c(C(=O)O)s3)cc2c1`, the IC50 rises from 3.6 nM to 7 nM (1.9-fold). The first is the more potent here.

First: Cc1nc(-c2cc3cc(NCc4ccccc4)cc(C#N)c3[nH]2)sc1C(=O)O
Second: Cc1nc(-c2cc3cc(N)cc(C#N)c3[nH]2)sc1C(=O)O
The IC50 of the first is 3.4-fold lower: 9.3 nM for the first, 31.8 nM for the second.

First: Cc1nc(-c2cc3cc(OCC(C)C)ccc3[nH]2)sc1C(=O)O
Second: Cc1nc(-c2cc3ccc(OCC(C)C)cc3[nH]2)sc1C(=O)O
The IC50 of the first is 2.3-fold lower: 209 nM for the first, 481 nM for the second. The first is the more potent here.

Going from `Cc1nc(-c2cc3cc(N4CCCCC4)cc(C#N)c3[nH]2)sc1C(=O)O` to `COc1ccc2[nH]c(-c3nc(C)c(C(=O)O)s3)cc2c1`, the IC50 rises from 6.9 nM to 792 nM (110-fold). The first is the more potent here.

Going from `Cc1nc(-c2cc3cc(OCc4ccccc4)ccc3[nH]2)sc1C(=O)O` to `Cc1nc(-c2cc3cc(Oc4ccccc4)ccc3[nH]2)sc1C(=O)O`, the IC50 falls from 522 nM to 233 nM (2.2-fold). The second is the more potent here.

`Cc1nc(-c2cc3cc(Oc4ccccc4)cc(Br)c3[nH]2)sc1C(=O)O` and `Cc1nc(-c2cc3cc(Oc4ccccc4)cc([N+](=O)[O-])c3[nH]2)sc1C(=O)O` are within 1.5-fold of each other in IC50: 17 nM for the first, 15.9 nM for the second.

First: COc1ccc2cc(-c3nc(C)c(C(=O)O)s3)[nH]c2c1
Second: Cc1nc(-c2ccc(OCC(C)C)c(C#N)c2)sc1C(=O)O [FEBUXOSTAT]
The IC50 of the first is 710-fold higher: 2200 nM for the first, 3.1 nM for the second.

First: Oc1ncnc2[nH]ncc12 [ALLOPURINOL]
Second: N#Cc1cc(-c2n[nH]c(-c3ccncc3)n2)ccn1 [TOPIROXOSTAT]
The IC50 of the first is 710-fold higher: 3740 nM for the first, 5.3 nM for the second. The second is the more potent here.

Tested on: not listed separately
Assay: Half life in rat liver microsomes
Assay type: ADME
Conditions: not given

First: Cc1nc(-c2cc3cc(OC(C)C)cc(C#N)c3[nH]2)sc1C(=O)O
Second: Cc1nc(-c2cc3cc(OC(C)C)cc([N+](=O)[O-])c3[nH]2)sc1C(=O)O
The half-life of the first is 1.9-fold lower: 2.17 h for the first, 4.13 h for the second.

`Cc1nc(-c2cc3cc(Oc4ccccc4)cc(C#N)c3[nH]2)sc1C(=O)O` and `Cc1nc(-c2cc3cc(Oc4ccccc4)cc(Cl)c3[nH]2)sc1C(=O)O` are within 1.5-fold of each other in half-life: 3.67 h for the first, 4.69 h for the second.

`Cc1nc(-c2cc3cc(NC4CCCC4)cc(C#N)c3[nH]2)sc1C(=O)O` and `Cc1nc(-c2cc3cc(OC4CCCC4)cc(C#N)c3[nH]2)sc1C(=O)O` are within 1.5-fold of each other in half-life: 2.96 h for the first, 2.07 h for the second.

Going from `Cc1nc(-c2cc3cc(CNS(C)(=O)=O)cc([N+](=O)[O-])c3[nH]2)sc1C(=O)O` to `COc1cc([N+](=O)[O-])c2[nH]c(-c3nc(C)c(C(=O)O)s3)cc2c1`, the half-life falls from 14.6 h to 0.402 h (36-fold).

`Cc1nc(-c2cc3cc(NCc4ccccc4)cc(C#N)c3[nH]2)sc1C(=O)O` and `Cc1nc(-c2cc3cc(Oc4ccccc4)cc(Br)c3[nH]2)sc1C(=O)O` are within 1.5-fold of each other in half-life: 1.5 h for the first, 1.52 h for the second.

`Cc1nc(-c2cc3cc(OCC(C)C)ccc3[nH]2)sc1C(=O)O` and `Cc1nc(-c2cc3cc(Oc4ccccc4)ccc3[nH]2)sc1C(=O)O` are within 1.5-fold of each other in half-life: 1.61 h for the first, 1.94 h for the second.

Going from `Cc1nc(-c2cc3cc(N4CCCCC4)cc(C#N)c3[nH]2)sc1C(=O)O` to `Cc1nc(-c2cc3cc(Oc4ccccc4)cc([N+](=O)[O-])c3[nH]2)sc1C(=O)O`, the half-life rises from 2.51 h to 4.03 h (1.6-fold).

Tested on: Rattus norvegicus
Assay: Inhibition of oxonic acid-induced high uric acid level in Sprague-Dawley rat plasma at 10 mg/kg, po after 1 hr
Assay type: functional
Conditions: not given
Method in brief: (§1)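 Hyperuricemia was induced in male SD rats (about 200 g) with potassium oxonate 300 mg/kg i.p., suspended in 0.8% carboxymethylcellulose. One hour later compounds were dosed orally in PEG400:ethanol (2:1), and blood was taken 1 h post-dose for plasma uric acid. Inhibition was scaled with the normal group as 100% and the oxonate control as 0%. Statistics used ANOVA with Dunnett's post-test.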

Going from `Cc1nc(-c2cc3cc(OC(C)C)cc(C#N)c3[nH]2)sc1C(=O)O` to `Cc1nc(-c2cc3cc(OC(C)C)cc([N+](=O)[O-])c3[nH]2)sc1C(=O)O`, the inhibition in vivo at 10 mg/kg rises from 19% to 43%.

First: Cc1nc(-c2cc3cc(CNS(C)(=O)=O)cc([N+](=O)[O-])c3[nH]2)sc1C(=O)O
Second: COc1cc([N+](=O)[O-])c2[nH]c(-c3nc(C)c(C(=O)O)s3)cc2c1
The inhibition in vivo at 10 mg/kg of the first is lower: 0% for the first, 4% for the second.

Compared with `Cc1nc(-c2cc3cc(OC4CCCC4)cc(C#N)c3[nH]2)sc1C(=O)O`, `Cc1nc(-c2cc3cc(Oc4ccccc4)cc([N+](=O)[O-])c3[nH]2)sc1C(=O)O` is higher in inhibition in vivo at 10 mg/kg: 2.3% for the first, 7.1% for the second.

With `Cc1nc(-c2ccc(OCC(C)C)c(C#N)c2)sc1C(=O)O` [FEBUXOSTAT] the inhibition in vivo at 10 mg/kg was 60%.

Tested on: not listed separately
Assay: Cmax in Sprague-Dawley rat at 10 mg/kg, po
Assay type: ADME, organism-based
Set-up: dose 10 mg/kg, route oral
Conditions: in vivo
Method in brief: (§2)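 Single oral dose of 10 mg/kg given to SD rats. Plasma Cmax, Tmax, AUC0–last, AUC0–infinity and t1/2 were determined, n = 3.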

`Cc1nc(-c2cc3cc(OC(C)C)cc(C#N)c3[nH]2)sc1C(=O)O` and `Cc1nc(-c2cc3cc(OC(C)C)cc([N+](=O)[O-])c3[nH]2)sc1C(=O)O` are within 1.5-fold of each other in Cmax: 3750 ng/mL for the first, 4940 ng/mL for the second.

Compared with `Cc1nc(-c2cc3cc(NC4CCCC4)cc(C#N)c3[nH]2)sc1C(=O)O`, `Cc1nc(-c2cc3cc(OC4CCCC4)cc(C#N)c3[nH]2)sc1C(=O)O` is 2.4-fold higher in Cmax: 300 ng/mL for the first, 720 ng/mL for the second.

Going from `Cc1nc(-c2cc3cc(N4CCCCC4)cc(C#N)c3[nH]2)sc1C(=O)O` to `Cc1nc(-c2cc3cc(Oc4ccccc4)cc([N+](=O)[O-])c3[nH]2)sc1C(=O)O`, the Cmax rises from 740 ng/mL to 3200 ng/mL (4.3-fold).

Tested on: not listed separately
Assay: AUC (0 to last) in Sprague-Dawley rat at 10 mg/kg, po
Assay type: ADME, organism-based
Set-up: dose 10 mg/kg, route oral, time 0 - last
Conditions: in vivo
Method in brief: as §2

For `Cc1nc(-c2cc3cc(OC(C)C)cc([N+](=O)[O-])c3[nH]2)sc1C(=O)O`, the AUC(0-t) was 8230 ng·h/mL.

Tested on: not listed separately
Assay: AUC (0 to infinity) in Sprague-Dawley rat at 10 mg/kg, po
Assay type: ADME, organism-based
Set-up: dose 10 mg/kg, route oral, time infinity
Conditions: in vivo
Method in brief: as §2

`Cc1nc(-c2cc3cc(OC(C)C)cc([N+](=O)[O-])c3[nH]2)sc1C(=O)O` showed an AUC(0-inf) of 13100 ng·h/mL.

Tested on: not listed separately
Assay: Tmax in Sprague-Dawley rat at 10 mg/kg, po
Assay type: ADME, organism-based
Conditions: in vivo
Method in brief: as §2

Work on `Cc1nc(-c2cc3cc(OC(C)C)cc([N+](=O)[O-])c3[nH]2)sc1C(=O)O` yielded a Tmax of 0.42 h.

Tested on: not listed separately
Assay: Half life in Sprague-Dawley rat at 10 mg/kg, po
Assay type: ADME, organism-based
Conditions: in vivo
Method in brief: as §2

With `Cc1nc(-c2cc3cc(OC(C)C)cc([N+](=O)[O-])c3[nH]2)sc1C(=O)O` the half-life was 3.45 h.

Tested on: not listed separately
Assay: Plasma concentration in Sprague-Dawley rat at 10 mg/kg, po after 1 hr
Assay type: ADME, organism-based
Conditions: not given
Method in brief: as §1

Going from `Cc1nc(-c2cc3cc(CNS(C)(=O)=O)cc([N+](=O)[O-])c3[nH]2)sc1C(=O)O` to `COc1cc([N+](=O)[O-])c2[nH]c(-c3nc(C)c(C(=O)O)s3)cc2c1`, the concentration at 1 h rises from 17 ng/mL to 100 ng/mL (5.9-fold).
